The values that follow come from ChEMBL document CHEMBL4354843, “Structure-Based Design of a Potent and Selective Covalent Inhibitor for SRC Kinase That Targets a P-Loop Cysteine” (J Med Chem, 2020).

Active and inactive are the calls of the source. No cut-off for these calls is given here.

Assay [1] concerns the target Ribosomal protein S6 kinase alpha-2 (Homo sapiens) (UniProt Q15349). The assay is described as follows: Binding affinity to wild-type human partial length N- terminal RSK3 kinase domain 1 (M1 to Q385 residues) expressed in bacterial expression system assessed as residual binding level at 1 uM by Kinomescan method relative to control.
Assay [2] has as its target Mitogen-activated protein kinase kinase kinase 15 (Homo sapiens) (UniProt Q6ZN16). The assay is described as follows: Binding affinity to wild-type human partial length MAP3K15 (T625 to L932 residues) expressed in mammalian expression system assessed as residual binding level at 1 uM by Kinomescan method relative to control. In outline: (§1)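 Active-site-directed competition binding panel of 468 kinases (KinomeScan), compound at 1 μM. The read-out is kinase remaining bound, given as a percentage of the DMSO control. […]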

Assay [3] concerns the target Discoidin domain-containing receptor 2 (Homo sapiens) (UniProt Q16832). The assay is described as follows: Binding affinity to wild-type human partial length DDR2 (V555 to E855 residues) expressed in mammalian expression system assessed as residual binding level at 1 uM by Kinomescan method relative to control. In outline: as §1
The target in assay [4] is Myosin light chain kinase 2, skeletal/cardiac muscle (Homo sapiens) (UniProt Q9H1R3). The assay is described as follows: Binding affinity to wild-type human partial length MYLK2 (D258 to K570 residues) expressed in bacterial expression system assessed as residual binding level at 1 uM by Kinomescan method relative to control.
For assay [5], the target named is Serine/threonine-protein kinase D2 (Homo sapiens) (UniProt Q9BZL6). The assay is described as follows: Binding affinity to wild-type human partial length PRKD2 (A519 to E838 residues) expressed in bacterial expression system assessed as residual binding level at 1 uM by Kinomescan method relative to control. In a few lines: as §1
The target in assay [6] is Serine/threonine-protein kinase Nek4 (Homo sapiens) (UniProt P51957). The assay is described as follows: Binding affinity to wild-type human full length NEK4 (M1 to F841 residues) expressed in mammalian expression system assessed as residual binding level at 1 uM by Kinomescan method relative to control. In outline: (§2)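 KinomeScan, an active site-directed competition binding panel of 468 kinases. The test compound was at 1 μM. The readout is remaining kinase binding as a percentage of the DMSO control. Scores above 35% were treated as weak binding and not listed.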

Assay [7] concerns the target Mitogen-activated protein kinase 9 (Homo sapiens) (UniProt P45984). The assay is described as follows: Binding affinity to wild-type human full length JNK2 (M1 to Q382 residues) expressed in mammalian expression system assessed as residual binding level at 1 uM by Kinomescan method relative to control. In a few lines: as §2
The target of assay [8] is AP2-associated protein kinase 1 (Homo sapiens) (UniProt Q2M2I8). The assay is described as follows: Binding affinity to human wild-type AAK1 (G25 to L333 residues) expressed in bacterial expression system assessed as residual binding level at 1 uM by Kinomescan method relative to control. In a few lines:
(§3)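 Active-site-directed KinomeScan competition binding panel covering 468 kinases, compound tested at 1 μM. Each readout is the kinase signal remaining with compound, expressed as a percentage of the DMSO control. […]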

In assay [9] the target is MAP kinase-interacting serine/threonine-protein kinase 2 (Homo sapiens) (UniProt Q9HBH9). The assay is described as follows: Binding affinity to wild-type human partial length MKNK2 (G63 to S388 residues) expressed in mammalian expression system assessed as residual binding level at 1 uM by Kinomescan method relative to control. In outline:
as §1

The target in assay [10] is Activated CDC42 kinase 1 (Homo sapiens) (UniProt Q07912). The assay is described as follows: Binding affinity to wild-type human partial length TNK2 (S159 to D474 residues) expressed in bacterial expression system assessed as residual binding level at 1 uM by Kinomescan method relative to control. In a few lines:
(§4)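 Active site-directed competition binding panel (KinomeScan, 468 kinases). Test compound at 1 μM. Read-out is kinase binding remaining versus DMSO control, expressed as percent of control. Scores above 35% are treated as weak binding.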

Assay [11] concerns Mus musculus. The assay is described as follows: In vivo inhibition of SRC in C57B6 mouse assessed as blocking of SRC pulldown at 5 mg/kg, ip measured after 2 to 4 hrs by Western blot analysis. Format: functional, organism-based. In outline: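 Adult C57B6 mice, n = 2 per condition. Three intraperitoneal doses of 5 mg/kg, given every 12 h; vehicle is 5% DMSO/95% D5W. Spleens harvested 2 or 4 h after the last dose, homogenized and lysed in M-PER with protease/phosphatase inhibitors. Lysate incubated with 1 μM biotinylated probe TL13-68 overnight at 4 °C, streptavidin pulldown, SRC detected by Western blot.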
For orientation: In western blotting, separated proteins are transferred to a membrane and probed.

Assay [12] concerns Tyrosine-protein kinase ABL1 (Homo sapiens), P00519 [T315I]. The assay is described as follows: Binding affinity to human phosphorylated ABL1 T315I mutant (S229 to K512 residues) expressed in mammalian expression system assessed as residual binding level at 1 uM by Kinomescan method relative to control. In outline: as §3
Assay [13] has as its target Serine/threonine-protein kinase Nek3 (Homo sapiens) (UniProt P51956). The assay is described as follows: Binding affinity to wild-type human full length NEK3 (M1 to R506 residues) expressed in mammalian expression system assessed as residual binding level at 1 uM by Kinomescan method relative to control. In a few lines:
as §2

Assay [14] concerns Epidermal growth factor receptor (Homo sapiens), P00533 [UNDEFINED MUTATION]. The assay is described as follows: Binding affinity to human partial length EGFR E746-A750del mutant expressed in bacterial expression system assessed as residual binding level at 1 uM by Kinomescan method relative to control. In a few lines:
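KinomeScan active site-directed competition binding panel (468 kinases), compound tested at 1 μM. Result expressed as remaining kinase signal versus DMSO control (percent of control).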

Assay [15] has as its target Bone morphogenetic protein receptor type-1B (Homo sapiens) (UniProt O00238). The assay is described as follows: Binding affinity to wild-type human partial length BMPR1B (D178 to L502 residues) expressed in mammalian expression system assessed as residual binding level at 1 uM by Kinomescan method relative to control.
Assay [16] addresses Serine/threonine-protein kinase BRSK2 (Homo sapiens) (UniProt Q8IWQ3). The assay is described as follows: Binding affinity to wild-type human full length BRSK2 (M1 to L674 residues) expressed in bacterial expression system assessed as residual binding level at 1 uM by Kinomescan method relative to control. In outline:
as §3

Assay [17] concerns the target Mitogen-activated protein kinase; ERK1/ERK2 (Homo sapiens) (UniProt P27361+P28482). The assay is described as follows: Inhibition of ERK1/2 in human NCI-H1975 cells assessed as blocking of ERK1/2 pulldown at 1 uM in presence of TL13-68 incubated for 2 hrs by Western blot analysis. Format: cell-based. In a few lines:
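H1975 or HCC827 cells treated with 1 μM compound or DMSO for 2 h, rinsed twice in cold PBS, and lysed in M-PER with protease/phosphatase inhibitors. Lysate rocked overnight at 4 °C with 1 μM TL13-68, then streptavidin pulldown with five cold washes. Bound kinases detected by Western blot. Two independent experiments.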

The target in assay [18] is Uncharacterized serine/threonine-protein kinase SBK3 (Homo sapiens) (UniProt P0C264). The assay is described as follows: Binding affinity to wild-type human partial length SgK110 (L22 to R329 residues) expressed in bacterial expression system assessed as residual binding level at 1 uM by Kinomescan method relative to control. In outline:
as §4

Chain of Serine/threonine-protein kinase Nek4 (Homo sapiens) (P51957 whole entry, looked up, the tested form may be a part): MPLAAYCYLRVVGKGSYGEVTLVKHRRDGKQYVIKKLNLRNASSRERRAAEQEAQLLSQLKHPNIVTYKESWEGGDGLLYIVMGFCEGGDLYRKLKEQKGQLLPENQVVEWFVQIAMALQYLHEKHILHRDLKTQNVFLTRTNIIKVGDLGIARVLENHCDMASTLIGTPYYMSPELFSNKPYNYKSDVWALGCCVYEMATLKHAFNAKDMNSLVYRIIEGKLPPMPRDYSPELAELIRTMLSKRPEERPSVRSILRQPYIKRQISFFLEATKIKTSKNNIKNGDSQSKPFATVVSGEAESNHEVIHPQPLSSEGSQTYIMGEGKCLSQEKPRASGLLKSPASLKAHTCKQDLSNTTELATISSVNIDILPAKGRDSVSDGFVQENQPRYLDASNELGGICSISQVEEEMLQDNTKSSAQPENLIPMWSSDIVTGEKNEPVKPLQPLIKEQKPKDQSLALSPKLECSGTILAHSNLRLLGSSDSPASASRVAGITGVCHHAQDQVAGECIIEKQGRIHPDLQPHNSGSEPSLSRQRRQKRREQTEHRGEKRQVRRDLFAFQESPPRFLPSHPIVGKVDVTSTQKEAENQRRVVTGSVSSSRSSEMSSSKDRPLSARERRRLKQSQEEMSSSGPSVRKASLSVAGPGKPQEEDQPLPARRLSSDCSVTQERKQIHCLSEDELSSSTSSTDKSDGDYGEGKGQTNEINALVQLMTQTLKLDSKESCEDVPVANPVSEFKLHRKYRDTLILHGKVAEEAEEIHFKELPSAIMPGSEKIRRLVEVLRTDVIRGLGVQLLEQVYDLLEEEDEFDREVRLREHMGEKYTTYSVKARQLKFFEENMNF
Chain of Mitogen-activated protein kinase; ERK1/ERK2 (Homo sapiens) (P27361 whole entry, looked up): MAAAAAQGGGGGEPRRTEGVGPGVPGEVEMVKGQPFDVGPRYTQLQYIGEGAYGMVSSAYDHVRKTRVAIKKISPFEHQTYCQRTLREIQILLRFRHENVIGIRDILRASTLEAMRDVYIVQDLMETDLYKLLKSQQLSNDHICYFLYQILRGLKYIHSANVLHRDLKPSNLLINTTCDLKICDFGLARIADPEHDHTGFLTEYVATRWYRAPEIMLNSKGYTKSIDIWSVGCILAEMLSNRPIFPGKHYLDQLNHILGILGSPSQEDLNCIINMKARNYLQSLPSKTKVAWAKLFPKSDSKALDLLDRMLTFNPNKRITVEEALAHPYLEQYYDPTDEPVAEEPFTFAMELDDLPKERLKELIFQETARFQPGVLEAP
Chain of Mitogen-activated protein kinase; ERK1/ERK2 (Homo sapiens) (P28482 whole entry, looked up): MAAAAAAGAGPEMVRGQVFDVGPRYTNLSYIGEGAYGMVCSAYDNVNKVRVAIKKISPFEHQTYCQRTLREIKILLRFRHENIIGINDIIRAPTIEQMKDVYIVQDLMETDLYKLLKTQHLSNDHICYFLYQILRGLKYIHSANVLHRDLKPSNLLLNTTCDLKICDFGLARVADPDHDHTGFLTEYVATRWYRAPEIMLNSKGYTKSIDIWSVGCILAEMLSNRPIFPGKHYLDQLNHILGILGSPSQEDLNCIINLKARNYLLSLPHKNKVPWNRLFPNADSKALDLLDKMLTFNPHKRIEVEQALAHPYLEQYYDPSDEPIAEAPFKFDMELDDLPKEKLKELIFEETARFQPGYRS
Chain of Bone morphogenetic protein receptor type-1B (Homo sapiens) (O00238 whole entry, the tested form may be a part): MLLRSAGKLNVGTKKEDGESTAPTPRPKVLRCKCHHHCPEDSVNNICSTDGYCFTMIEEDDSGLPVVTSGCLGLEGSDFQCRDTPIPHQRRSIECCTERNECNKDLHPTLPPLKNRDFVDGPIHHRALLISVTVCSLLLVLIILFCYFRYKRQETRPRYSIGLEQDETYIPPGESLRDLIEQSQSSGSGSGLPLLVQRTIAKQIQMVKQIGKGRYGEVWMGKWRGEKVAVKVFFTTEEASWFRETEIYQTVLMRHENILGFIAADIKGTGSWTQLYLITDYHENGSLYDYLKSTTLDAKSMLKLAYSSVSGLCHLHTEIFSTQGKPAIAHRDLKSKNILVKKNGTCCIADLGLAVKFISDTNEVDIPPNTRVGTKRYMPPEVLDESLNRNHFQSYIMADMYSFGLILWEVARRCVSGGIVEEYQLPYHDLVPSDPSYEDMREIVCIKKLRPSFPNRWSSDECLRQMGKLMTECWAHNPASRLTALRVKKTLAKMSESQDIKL
Chain of AP2-associated protein kinase 1 (Homo sapiens) (Q2M2I8 whole entry, looked up, the tested form may be a part): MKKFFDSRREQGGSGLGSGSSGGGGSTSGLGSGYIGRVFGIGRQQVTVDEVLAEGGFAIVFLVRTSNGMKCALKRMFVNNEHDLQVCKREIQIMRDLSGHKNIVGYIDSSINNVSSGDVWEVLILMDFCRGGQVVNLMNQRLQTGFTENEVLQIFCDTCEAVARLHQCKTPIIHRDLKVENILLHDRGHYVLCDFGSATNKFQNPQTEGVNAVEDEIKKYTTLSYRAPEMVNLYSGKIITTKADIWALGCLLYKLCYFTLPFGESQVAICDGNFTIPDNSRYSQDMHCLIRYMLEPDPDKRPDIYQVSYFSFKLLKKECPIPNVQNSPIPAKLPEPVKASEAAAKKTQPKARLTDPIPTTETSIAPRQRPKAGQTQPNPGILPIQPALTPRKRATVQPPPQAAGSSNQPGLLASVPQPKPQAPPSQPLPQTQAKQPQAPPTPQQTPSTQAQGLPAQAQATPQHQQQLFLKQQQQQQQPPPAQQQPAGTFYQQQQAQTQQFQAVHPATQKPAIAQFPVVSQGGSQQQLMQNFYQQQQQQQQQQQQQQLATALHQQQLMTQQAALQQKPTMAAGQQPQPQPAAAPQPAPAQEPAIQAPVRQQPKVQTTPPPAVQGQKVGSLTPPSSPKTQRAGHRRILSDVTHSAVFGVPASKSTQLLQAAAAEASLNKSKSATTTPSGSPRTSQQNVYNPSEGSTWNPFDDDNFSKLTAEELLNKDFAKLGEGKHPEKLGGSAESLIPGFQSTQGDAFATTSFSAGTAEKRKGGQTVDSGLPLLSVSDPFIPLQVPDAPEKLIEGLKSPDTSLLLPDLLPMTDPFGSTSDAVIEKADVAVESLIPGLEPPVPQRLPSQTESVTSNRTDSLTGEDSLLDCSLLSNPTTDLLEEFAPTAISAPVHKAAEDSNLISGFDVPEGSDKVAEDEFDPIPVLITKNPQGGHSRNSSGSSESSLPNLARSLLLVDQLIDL
Chain of Mitogen-activated protein kinase kinase kinase 15 (Homo sapiens) (Q6ZN16 whole entry, the tested form may be a part): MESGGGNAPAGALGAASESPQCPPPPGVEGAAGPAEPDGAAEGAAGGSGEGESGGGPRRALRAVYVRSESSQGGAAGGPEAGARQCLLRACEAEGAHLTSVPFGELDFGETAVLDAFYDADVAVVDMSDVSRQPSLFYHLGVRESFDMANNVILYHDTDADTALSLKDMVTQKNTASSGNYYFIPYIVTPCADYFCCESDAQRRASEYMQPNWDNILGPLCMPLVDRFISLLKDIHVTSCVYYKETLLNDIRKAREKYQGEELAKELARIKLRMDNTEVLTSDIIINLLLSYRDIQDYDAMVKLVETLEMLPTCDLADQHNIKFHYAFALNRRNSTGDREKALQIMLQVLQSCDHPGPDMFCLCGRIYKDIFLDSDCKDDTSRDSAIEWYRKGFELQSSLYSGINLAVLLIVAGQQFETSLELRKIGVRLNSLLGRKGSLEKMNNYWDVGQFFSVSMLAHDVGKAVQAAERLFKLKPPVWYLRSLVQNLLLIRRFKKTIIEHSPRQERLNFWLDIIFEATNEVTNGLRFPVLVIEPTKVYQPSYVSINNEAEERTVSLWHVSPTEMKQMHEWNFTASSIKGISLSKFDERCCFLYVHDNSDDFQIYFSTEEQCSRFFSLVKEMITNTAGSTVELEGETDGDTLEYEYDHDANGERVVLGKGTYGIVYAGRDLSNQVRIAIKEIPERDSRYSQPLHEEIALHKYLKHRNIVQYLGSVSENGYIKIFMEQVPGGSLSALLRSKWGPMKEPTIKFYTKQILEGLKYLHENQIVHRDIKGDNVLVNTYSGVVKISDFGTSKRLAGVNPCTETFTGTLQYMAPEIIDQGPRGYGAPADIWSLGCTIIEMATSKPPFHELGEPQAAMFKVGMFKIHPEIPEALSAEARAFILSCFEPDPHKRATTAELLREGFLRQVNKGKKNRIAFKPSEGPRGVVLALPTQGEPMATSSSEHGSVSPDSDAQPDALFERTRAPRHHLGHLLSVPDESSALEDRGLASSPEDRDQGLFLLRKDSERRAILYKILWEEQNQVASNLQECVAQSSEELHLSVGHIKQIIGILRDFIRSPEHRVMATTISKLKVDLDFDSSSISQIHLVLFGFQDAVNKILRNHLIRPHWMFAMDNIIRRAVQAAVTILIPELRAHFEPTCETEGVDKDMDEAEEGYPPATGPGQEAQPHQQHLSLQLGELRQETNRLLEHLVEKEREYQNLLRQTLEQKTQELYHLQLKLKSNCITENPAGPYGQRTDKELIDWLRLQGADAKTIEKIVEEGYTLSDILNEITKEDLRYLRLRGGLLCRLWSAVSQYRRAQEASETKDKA
Chain of Mitogen-activated protein kinase 9 (Homo sapiens) (P45984 whole entry, looked up, the tested form may be a part): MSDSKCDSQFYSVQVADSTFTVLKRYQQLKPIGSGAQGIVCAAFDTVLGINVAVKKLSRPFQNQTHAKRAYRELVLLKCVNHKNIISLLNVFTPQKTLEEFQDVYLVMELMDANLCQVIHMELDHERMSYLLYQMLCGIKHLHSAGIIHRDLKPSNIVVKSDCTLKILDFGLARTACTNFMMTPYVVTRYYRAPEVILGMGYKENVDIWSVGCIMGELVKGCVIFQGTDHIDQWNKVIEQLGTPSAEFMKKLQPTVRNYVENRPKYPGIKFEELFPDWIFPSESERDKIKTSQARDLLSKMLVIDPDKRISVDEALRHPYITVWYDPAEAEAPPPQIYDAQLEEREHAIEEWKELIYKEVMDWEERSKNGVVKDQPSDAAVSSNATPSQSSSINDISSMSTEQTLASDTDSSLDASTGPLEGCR

Consider `C=CC(=O)Nc1ccccc1Nc1nc(Nc2ccc(N3CCN(C)CC3)cc2)ncc1C(=O)Nc1c(C)cccc1Cl`, for which the Activity in assay [1] was 100%; in assay [2], 80%; in assay [3], 26%; in assay [4], 100%; in assay [5] it was 99%; in assay [6] it was 94%. In addition, the Activity in assay [7] worked out at 94%; in [8] it was 100%; in assay [9], 97%; in assay [10], 81%; in [12], 100%; in [13] it was 88%. For the same molecule, the Activity came out at 67% in assay [14], 100% in assay [15], 100% in assay [16] and 60% in assay [18]. Moreover, in assay [11], the inhibition entry is “Active”. For the same molecule, the inhibition result in [17] is “inactive”.
